For assay [1], the system named is HUVEC. Put plainly: In vitro inhibition of primary human umbilical vein endothelial cell (HUVEC) proliferation at 0.01 uM. It counts as functional. Particulars: values are per cent of control. In short, it runs like this: (§1)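 bFGF-stimulated HUVEC proliferation; cells incubated with bFGF alone or with increasing compound concentrations. Cell counts remaining normalized: maximal bFGF response = 100%, wells without bFGF (starved) = 0%. Mean ± SEM, n = 11 or n = 5 depending on experiment.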

In assay [2] the test system is HUVEC. The assay can be described thus: In vitro inhibition of primary human umbilical vein endothelial cell (HUVEC) proliferation at 3 uM. Particulars: values are per cent of control. It counts as functional. In short, it runs like this:
as §1

Assay [3] concerns HUVEC. The assay can be described thus: In vitro inhibition of primary human umbilical vein endothelial cell (HUVEC) proliferation at 10 uM. Particulars: values are per cent of control. It counts as functional. In short, it runs like this:
as §1

In assay [4] the test system is HUVEC. Put plainly: In vitro inhibition of primary human umbilical vein endothelial cell (HUVEC) proliferation at 1 uM. It counts as functional. To be noted: values are per cent of control. In short, it runs like this:
as §1

In assay [5] the test system is HUVEC. Put plainly: IIn vitro inhibition of primary human umbilical vein endothelial cell (HUVEC) proliferation at 0.1 uM. It counts as functional. To be noted: values are per cent of control. In short, it runs like this:
as §1

For assay [6], the target named is Estrogen receptor beta (Homo sapiens) (UniProt Q92731). Put plainly: In vitro displacement of 0.5 nM [3H]E2 from human Estrogen receptor beta at 10 uM.
Sequence of Estrogen receptor beta (Homo sapiens) (Q92731 whole entry): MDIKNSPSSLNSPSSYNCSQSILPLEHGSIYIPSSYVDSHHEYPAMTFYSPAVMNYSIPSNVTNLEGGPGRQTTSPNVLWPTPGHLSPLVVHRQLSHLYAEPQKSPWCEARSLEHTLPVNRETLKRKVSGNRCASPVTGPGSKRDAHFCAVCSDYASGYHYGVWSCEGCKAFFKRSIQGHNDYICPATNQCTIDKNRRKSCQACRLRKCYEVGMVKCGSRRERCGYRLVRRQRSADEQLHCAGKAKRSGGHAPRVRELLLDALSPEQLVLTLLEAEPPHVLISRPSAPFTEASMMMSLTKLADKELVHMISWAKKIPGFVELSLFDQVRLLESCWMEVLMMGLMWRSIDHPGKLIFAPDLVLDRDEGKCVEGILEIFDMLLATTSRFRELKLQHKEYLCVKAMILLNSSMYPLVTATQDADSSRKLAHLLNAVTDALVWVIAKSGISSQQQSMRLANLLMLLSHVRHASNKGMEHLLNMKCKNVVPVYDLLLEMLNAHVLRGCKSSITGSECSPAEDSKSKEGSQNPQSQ

In the case of `COc1ccc2c(c1)oc(=O)c1cc(C(C)=O)ccc12`, the growth, % of control at 0.01 µM with HUVEC [1] is 100%. Also, the growth, % of control at 3 µM in the assay with HUVEC [2] worked out at 30%. The growth, % of control at 10 µM in the assay with HUVEC [3] was 25%. In the assay with HUVEC [4], this compound had a growth, % of control at 1 µM of 85%. Also, the growth, % of control at 0.1 µM in the assay on HUVEC [5] was 90%. This compound registered a Binding in assay [6] of 100%.

Compound `COc1cc2c(cc1O)oc(=O)c1cc(C(C)=O)ccc12` showed a growth, % of control at 0.01 µM in the assay with HUVEC [1] of 90%. Further, the growth, % of control at 3 µM with HUVEC [2] was 60%. In addition, the growth, % of control at 10 µM in the assay with HUVEC [3] came out at 10%. Besides, in the assay with HUVEC [4], the growth, % of control at 1 µM came to 85%. The compound further returned a growth, % of control at 0.1 µM with HUVEC [5] of 100%. Besides, the Binding in assay [6] stood at 90%.

The compound `COc1cc2c(cc1O)CC[C@@H]1[C@@H]2CC[C@]2(C)[C@@H](O)CC[C@@H]12` [2-METHOXYESTRADIOL] showed a growth, % of control at 0.01 µM with HUVEC [1] of 100%. This compound also had a growth, % of control at 3 µM in the assay on HUVEC [2] of 25%. For the same compound, the growth, % of control at 1 µM with HUVEC [4] was determined as 60%. Moreover, the growth, % of control at 0.1 µM in the assay with HUVEC [5] worked out at 100%. Further, the Binding in assay [6] was found to be 25%.
